From ChEMBL document CHEMBL5705899 (Biochem J, 2014)
Activity calls are given as the source filed them. The rule behind the calls is not given here.

Tests used:
[1] = tested on: RAC-beta serine/threonine-protein kinase (Homo sapiens), P31751 [S474D]; experiment: (§1) Inhibition of recombinant human N-terminal His6-tagged PKBbeta S474D mutant (120 to 481 residues) expressed in baculovirus infected Sf21 cells assessed as remaining activity at 1 uM using crosstide peptide as substrate incubated for 30 mins in presence of [gamma-33P]ATP by filter binding method relative to control
RAC-beta serine/threonine-protein kinase (Homo sapiens), P31751 [S474D], sequence (P31751 whole entry S474D, the tested form may be a part, canonical isoform): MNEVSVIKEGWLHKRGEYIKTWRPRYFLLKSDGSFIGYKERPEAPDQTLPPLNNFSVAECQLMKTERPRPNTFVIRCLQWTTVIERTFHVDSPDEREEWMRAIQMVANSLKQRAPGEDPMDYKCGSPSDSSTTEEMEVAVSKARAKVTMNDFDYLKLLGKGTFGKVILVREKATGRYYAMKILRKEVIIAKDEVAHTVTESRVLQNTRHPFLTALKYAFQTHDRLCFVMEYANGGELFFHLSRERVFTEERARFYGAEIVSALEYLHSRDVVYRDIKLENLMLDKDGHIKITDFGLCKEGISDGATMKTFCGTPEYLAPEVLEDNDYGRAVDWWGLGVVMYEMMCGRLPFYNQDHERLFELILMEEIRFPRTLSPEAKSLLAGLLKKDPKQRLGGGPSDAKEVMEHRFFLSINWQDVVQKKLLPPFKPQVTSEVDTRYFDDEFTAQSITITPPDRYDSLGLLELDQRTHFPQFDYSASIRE

[2] = molecular target: Casein kinase I isoform gamma-2 (Homo sapiens) (UniProt P78368); experiment: Inhibition of recombinant human N-terminal GST-tagged CK1g2 (1 to 415 residues) expressed in Escherichia coli assessed as remaining activity at 1 uM using RRKDLHDDEEDEAMSITA as substrate incubated for 30 mins in presence of [gamma-33P]ATP by filter binding method relative to control
Casein kinase I isoform gamma-2 (Homo sapiens), sequence (P78368 whole entry, looked up, the tested form may be a part, canonical isoform): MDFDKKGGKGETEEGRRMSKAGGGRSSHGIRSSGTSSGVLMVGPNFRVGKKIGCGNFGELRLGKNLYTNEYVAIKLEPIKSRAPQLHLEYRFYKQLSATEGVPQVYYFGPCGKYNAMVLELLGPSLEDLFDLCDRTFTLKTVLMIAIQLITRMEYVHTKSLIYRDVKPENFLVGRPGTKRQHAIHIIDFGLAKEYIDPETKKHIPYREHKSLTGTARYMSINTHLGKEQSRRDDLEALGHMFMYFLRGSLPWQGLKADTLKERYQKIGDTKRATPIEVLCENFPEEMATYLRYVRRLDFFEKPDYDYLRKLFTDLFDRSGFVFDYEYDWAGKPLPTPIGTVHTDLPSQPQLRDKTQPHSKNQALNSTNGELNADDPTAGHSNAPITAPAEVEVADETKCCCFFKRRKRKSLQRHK

[3] = tested on: RAC-alpha serine/threonine-protein kinase (Homo sapiens), P31749 [S473D]; experiment: as §1, with “human” for “human N-terminal”, “PKBalpha S473D” for “PKBbeta S474D”, “(118” for “(120”, “480” for “481”
[4] = molecular target: Phosphorylase b kinase gamma catalytic chain, skeletal muscle/heart isoform (Homo sapiens) (UniProt Q16816); experiment: Inhibition of recombinant human N-terminal GST-tagged PHKgamma1 (2 to 297 residues) expressed in Escherichia coli assessed as remaining activity at 1 uM using phosphorylase b peptide as substrate incubated for 30 mins in presence of [gamma-33P]ATP by filter binding method relative to control
[5] = molecular target: Inhibitor of nuclear factor kappa-B kinase subunit epsilon (Homo sapiens) (UniProt Q14164); experiment: Inhibition of recombinant human N-terminal GST-tagged IKKepsilon (1 to 716 residues) expressed in baculovirus infected Sf21 cells assessed as remaining activity at 1 uM using MBP as substrate incubated for 30 mins in presence of [gamma-33P]ATP by filter binding method relative to control
[6] = molecular target: MAP kinase-interacting serine/threonine-protein kinase 2 (Homo sapiens) (UniProt Q9HBH9); experiment: Inhibition of recombinant human N-terminal GST/C-terminal His6-tagged MNK2alpha (2 to 465 residues) expressed in Escherichia coli assessed as remaining activity at 1 uM using eIF4E as substrate incubated for 30 mins in presence of [gamma-33P]ATP by filter binding method relative to control
[7] = molecular target: Ribosomal protein S6 kinase alpha-1 (Homo sapiens) (UniProt Q15418); experiment: Inhibition of recombinant human N-terminal His6-tagged RSK1 (1 to 735 residues) expressed in baculovirus infected Sf21 cells assessed as remaining activity at 1 uM using KKLNRTLSVA as substrate incubated for 30 mins in presence of [gamma-33P]ATP by filter binding method relative to control
[8] = molecular target: Homeodomain-interacting protein kinase 2 (Homo sapiens) (UniProt Q9H2X6); experiment: Inhibition of recombinant human N-terminal GST-tagged HIPK2 (165 to 564 residues) expressed in Escherichia coli assessed as remaining activity at 1 uM using MBP as substrate incubated for 30 mins in presence of [gamma-33P]ATP by filter binding method relative to control
[9] = molecular target: Tyrosine-protein kinase Yes (Homo sapiens) (UniProt P07947); experiment: Inhibition of human YES at 1 uM using polyEY as substrate in presence of 33P-ATP by ProQinase assay
[10] = molecular target: Ephrin type-A receptor 7 (Homo sapiens) (UniProt Q15375); experiment: Inhibition of human EPHA7 at 1 uM using polyEy as substrate in presence of 33P-ATP by ProQinase assay
[11] = molecular target: Tyrosine-protein kinase receptor UFO (Homo sapiens) (UniProt P30530); experiment: Inhibition of human AXL at 1 uM using polyEy as substrate in presence of 33P-ATP by ProQinase assay
[12] = molecular target: Tyrosine-protein kinase Tec (Homo sapiens) (UniProt P42680); experiment: Inhibition of human TEC at 1 uM using polyEY as substrate in presence of 33P-ATP by ProQinase assay
[13] = molecular target: Dual specificity protein kinase TTK (Homo sapiens) (UniProt P33981); experiment: Inhibition of human TTK at 1 uM using RBER-CHKtide as substrate in presence of 33P-ATP by ProQinase assay
Dual specificity protein kinase TTK (Homo sapiens), sequence (P33981 whole entry): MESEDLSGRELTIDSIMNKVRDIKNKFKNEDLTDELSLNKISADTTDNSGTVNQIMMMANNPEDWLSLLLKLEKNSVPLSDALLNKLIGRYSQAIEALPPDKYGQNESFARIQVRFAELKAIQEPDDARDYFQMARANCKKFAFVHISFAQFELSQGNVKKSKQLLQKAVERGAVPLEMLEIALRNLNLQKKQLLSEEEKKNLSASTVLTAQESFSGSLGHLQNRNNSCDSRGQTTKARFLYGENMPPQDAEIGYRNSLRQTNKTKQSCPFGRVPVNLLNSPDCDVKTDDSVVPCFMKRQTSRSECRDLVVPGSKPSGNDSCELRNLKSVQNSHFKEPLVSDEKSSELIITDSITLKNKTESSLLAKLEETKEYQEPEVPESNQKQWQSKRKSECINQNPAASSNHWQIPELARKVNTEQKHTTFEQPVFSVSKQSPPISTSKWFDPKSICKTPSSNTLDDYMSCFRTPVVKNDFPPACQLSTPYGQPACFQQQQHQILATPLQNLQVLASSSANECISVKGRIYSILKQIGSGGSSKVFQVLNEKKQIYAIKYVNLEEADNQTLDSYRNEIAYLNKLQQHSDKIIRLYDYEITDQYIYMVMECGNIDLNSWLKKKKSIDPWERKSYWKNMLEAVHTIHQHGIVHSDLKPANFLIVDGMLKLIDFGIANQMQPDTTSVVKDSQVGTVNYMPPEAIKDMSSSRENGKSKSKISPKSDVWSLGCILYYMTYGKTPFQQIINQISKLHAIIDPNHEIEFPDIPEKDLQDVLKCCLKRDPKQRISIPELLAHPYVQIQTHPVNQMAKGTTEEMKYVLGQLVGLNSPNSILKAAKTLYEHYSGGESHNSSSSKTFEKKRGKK

[14] = molecular target: MAP/microtubule affinity-regulating kinase 4 (Homo sapiens) (UniProt Q96L34); experiment: Inhibition of human MARK4 at 1 uM using RBER-CHKtide as substrate in presence of 33P-ATP by ProQinase assay
[15] = molecular target: Rho-associated protein kinase 2 (Homo sapiens) (UniProt O75116); experiment: Inhibition of human ROCK2 at 1 uM using RB-S6P as substrate in presence of 33P-ATP by ProQinase assay
[16] = molecular target: Eukaryotic translation initiation factor 2-alpha kinase 3 (Homo sapiens) (UniProt Q9NZJ5); experiment: Inhibition of human EIF2AK3 at 1 uM using casein as substrate in presence of 33P-ATP by ProQinase assay
[17] = molecular target: MAP/microtubule affinity-regulating kinase 3 (Homo sapiens) (UniProt P27448); experiment: Inhibition of human MARK3 at 1 uM using RBER-CHKtide as substrate in presence of 33P-ATP by ProQinase assay
[18] = molecular target: Serine/threonine-protein kinase pim-1 (Homo sapiens) (UniProt P11309); experiment: Inhibition of human PIM1 at 1 uM using RBER-GSK3 as substrate in presence of 33P-ATP by ProQinase assay
[19] = molecular target: Serine/threonine-protein kinase N1 (Homo sapiens) (UniProt Q16512); experiment: Inhibition of human PRK1 at 1 uM using RBER-CHKtide as substrate in presence of 33P-ATP by ProQinase assay
Serine/threonine-protein kinase N1 (Homo sapiens), sequence (Q16512 2-942 limits assumed): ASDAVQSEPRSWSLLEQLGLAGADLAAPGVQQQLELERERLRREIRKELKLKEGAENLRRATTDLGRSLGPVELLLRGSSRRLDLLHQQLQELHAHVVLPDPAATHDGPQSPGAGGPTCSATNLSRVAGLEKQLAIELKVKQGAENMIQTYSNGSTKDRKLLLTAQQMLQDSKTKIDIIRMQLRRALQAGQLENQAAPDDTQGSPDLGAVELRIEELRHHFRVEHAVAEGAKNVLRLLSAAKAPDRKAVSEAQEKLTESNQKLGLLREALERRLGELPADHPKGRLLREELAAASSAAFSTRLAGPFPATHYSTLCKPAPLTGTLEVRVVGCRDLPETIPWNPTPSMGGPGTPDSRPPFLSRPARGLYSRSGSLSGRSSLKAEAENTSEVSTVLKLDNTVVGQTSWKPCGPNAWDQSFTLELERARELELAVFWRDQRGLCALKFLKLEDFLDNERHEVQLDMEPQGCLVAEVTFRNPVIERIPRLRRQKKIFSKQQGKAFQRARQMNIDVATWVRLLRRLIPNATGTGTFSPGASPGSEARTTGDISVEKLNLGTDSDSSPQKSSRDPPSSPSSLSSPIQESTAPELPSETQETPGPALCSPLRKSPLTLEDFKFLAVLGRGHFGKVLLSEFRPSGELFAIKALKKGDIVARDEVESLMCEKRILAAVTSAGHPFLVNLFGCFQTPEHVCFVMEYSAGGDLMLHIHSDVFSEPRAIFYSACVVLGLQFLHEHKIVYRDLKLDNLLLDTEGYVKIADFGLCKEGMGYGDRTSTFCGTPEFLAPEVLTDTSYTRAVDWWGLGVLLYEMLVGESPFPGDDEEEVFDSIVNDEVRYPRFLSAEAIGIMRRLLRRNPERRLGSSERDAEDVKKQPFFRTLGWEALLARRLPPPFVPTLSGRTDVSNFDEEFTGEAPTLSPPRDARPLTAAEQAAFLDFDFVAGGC

[20] = molecular target: Activin receptor type-2A (Homo sapiens) (UniProt P27037); experiment: Inhibition of human ACVR2A at 1 uM using casein as substrate in presence of 33P-ATP by ProQinase assay
Activin receptor type-2A (Homo sapiens), sequence (P27037 whole entry): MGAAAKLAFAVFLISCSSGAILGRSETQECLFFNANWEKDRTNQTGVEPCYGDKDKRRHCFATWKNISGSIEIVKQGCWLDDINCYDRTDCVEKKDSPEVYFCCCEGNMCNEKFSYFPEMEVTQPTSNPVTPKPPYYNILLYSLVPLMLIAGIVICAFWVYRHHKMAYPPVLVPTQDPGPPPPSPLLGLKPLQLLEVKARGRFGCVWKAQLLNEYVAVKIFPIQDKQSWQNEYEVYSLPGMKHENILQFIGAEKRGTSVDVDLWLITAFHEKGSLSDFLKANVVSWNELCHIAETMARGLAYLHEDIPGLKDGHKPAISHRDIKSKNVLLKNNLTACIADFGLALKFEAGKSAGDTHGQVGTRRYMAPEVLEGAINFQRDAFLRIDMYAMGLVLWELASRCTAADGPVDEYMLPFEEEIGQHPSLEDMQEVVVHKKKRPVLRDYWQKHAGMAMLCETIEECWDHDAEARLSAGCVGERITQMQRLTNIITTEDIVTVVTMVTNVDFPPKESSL

[21] = molecular target: Serine/threonine-protein kinase tousled-like 2 (Homo sapiens) (UniProt Q86UE8); experiment: Inhibition of human TLK2 at 1 uM using RB-S6P as substrate in presence of 33P-ATP by ProQinase assay
Serine/threonine-protein kinase tousled-like 2 (Homo sapiens), sequence (Q86UE8 whole entry, looked up): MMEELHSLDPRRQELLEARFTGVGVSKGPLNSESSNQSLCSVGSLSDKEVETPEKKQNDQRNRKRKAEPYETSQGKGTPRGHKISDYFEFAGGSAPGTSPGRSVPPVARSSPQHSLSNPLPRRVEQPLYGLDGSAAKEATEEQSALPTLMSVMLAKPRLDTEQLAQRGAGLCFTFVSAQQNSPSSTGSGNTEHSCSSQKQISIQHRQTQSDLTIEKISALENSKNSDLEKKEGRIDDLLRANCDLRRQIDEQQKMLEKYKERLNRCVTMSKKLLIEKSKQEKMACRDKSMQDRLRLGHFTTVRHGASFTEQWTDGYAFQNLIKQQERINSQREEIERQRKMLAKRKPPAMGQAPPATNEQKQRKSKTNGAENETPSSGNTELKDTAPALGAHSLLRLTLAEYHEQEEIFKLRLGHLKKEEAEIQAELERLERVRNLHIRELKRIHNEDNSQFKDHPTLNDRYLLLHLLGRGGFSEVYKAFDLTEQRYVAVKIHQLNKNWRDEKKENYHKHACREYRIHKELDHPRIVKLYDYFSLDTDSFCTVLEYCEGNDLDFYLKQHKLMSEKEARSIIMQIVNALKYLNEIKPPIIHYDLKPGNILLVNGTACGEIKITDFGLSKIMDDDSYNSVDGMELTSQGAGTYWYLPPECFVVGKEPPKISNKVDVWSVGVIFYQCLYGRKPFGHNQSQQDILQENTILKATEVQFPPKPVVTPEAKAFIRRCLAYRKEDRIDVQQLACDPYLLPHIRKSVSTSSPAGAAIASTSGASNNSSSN

[22] = molecular target: Serine/threonine-protein kinase 33 (Homo sapiens) (UniProt Q9BYT3); experiment: Inhibition of human STK33 at 1 uM using RBER-CHKtide as substrate in presence of 33P-ATP by ProQinase assay
[23] = molecular target: Mitogen-activated protein kinase 15 (Homo sapiens) (UniProt Q8TD08); experiment: Inhibition of human ERK7 at 1 uM using RBER-CHKtide as substrate in presence of 33P-ATP by ProQinase assay
Mitogen-activated protein kinase 15 (Homo sapiens), sequence (Q8TD08 whole entry, the tested form may be a part): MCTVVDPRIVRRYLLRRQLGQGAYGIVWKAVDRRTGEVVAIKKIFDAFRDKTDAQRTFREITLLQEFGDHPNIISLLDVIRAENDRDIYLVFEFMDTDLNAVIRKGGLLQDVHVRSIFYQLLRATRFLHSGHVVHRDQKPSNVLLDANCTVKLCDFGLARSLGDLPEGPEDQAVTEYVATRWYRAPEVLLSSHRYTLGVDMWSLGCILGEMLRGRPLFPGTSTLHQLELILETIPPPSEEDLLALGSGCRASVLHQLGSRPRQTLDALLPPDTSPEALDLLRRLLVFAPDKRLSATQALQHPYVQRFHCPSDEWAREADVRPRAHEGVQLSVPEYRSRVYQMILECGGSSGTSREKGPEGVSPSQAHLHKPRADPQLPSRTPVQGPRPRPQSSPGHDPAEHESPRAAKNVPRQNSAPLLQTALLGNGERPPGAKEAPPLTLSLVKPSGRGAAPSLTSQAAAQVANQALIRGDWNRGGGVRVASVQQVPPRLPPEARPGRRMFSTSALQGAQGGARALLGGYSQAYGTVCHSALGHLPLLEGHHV

[24] = molecular target: Sphingosine kinase 1 (Homo sapiens) (UniProt Q9NYA1); experiment: Inhibition of recombinant human N-terminal His6-tagged SPHK1 (1 to 384 residues) expressed in baculovirus expression system at 1 uM using sphingosine as substrate incubated for 40 mins by ADP-Glo assay
Sphingosine kinase 1 (Homo sapiens), sequence (Q9NYA1 whole entry, the tested form may be a part): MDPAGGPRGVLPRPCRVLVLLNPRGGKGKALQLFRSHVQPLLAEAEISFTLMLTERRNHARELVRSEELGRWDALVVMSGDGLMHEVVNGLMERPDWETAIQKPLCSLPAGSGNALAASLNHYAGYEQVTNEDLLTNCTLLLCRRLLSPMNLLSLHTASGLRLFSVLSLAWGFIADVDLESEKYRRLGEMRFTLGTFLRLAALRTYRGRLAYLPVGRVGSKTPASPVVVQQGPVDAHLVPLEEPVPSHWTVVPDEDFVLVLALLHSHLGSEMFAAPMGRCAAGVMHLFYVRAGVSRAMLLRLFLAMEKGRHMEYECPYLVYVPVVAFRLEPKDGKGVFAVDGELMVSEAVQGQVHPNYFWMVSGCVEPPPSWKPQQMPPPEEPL

[25] = molecular target: Phosphatidylinositol 4-phosphate 5-kinase type-1 gamma (Homo sapiens, UniProt O60331); experiment: Inhibition of PIP5K1C (unknown origin) using D-myo-PIP as substrate incubated for 45 mins by ADP-Glo assay
Method in brief: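 Substrates were 14 μM PtdIns 4-phosphate and 20 μM ATP, with inhibitor at varying concentrations. Reactions ran 45 min at ambient temperature, then luminescence detection was done as for the PI4K assays.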

`CC(C)(O)CNc1ncc(-c2ccnc(Nc3ccnc(Cl)c3)n2)c(CC2CC2)n1` gave an Activity [1] of 123%, an Activity [2] of 122% and an Activity [3] of 116%. For the same molecule, the Activity [4] was 105%, the Activity [5] was 103% and the Activity [6] was 100%. The Activity [7] was 99%, the Activity [8] was 96% and the inhibition [9] was “inactive”. The inhibition [10] was “inactive”, the inhibition [11] was “inactive” and the inhibition [12] was “inactive”. The inhibition [13] was “inactive”, the inhibition [14] was “inactive” and the inhibition [15] was “inactive”. The inhibition [16] was “inactive”, the inhibition [17] was “inactive” and the inhibition [18] was “inactive”. For the same molecule, the inhibition [19] was “inactive”, the inhibition [20] was “inactive” and the inhibition [21] was “inactive”. The inhibition [22] was “inactive”, the inhibition [23] was “inactive” and the inhibition [24] was “inactive”. It also gave an IC50 [25] of 0.382 µM.
